Assay [1] concerns the target T1, Ubiquitin carboxyl-terminal hydrolase 8 (Homo sapiens) (UniProt P40818).
T1 sequence (whole entry): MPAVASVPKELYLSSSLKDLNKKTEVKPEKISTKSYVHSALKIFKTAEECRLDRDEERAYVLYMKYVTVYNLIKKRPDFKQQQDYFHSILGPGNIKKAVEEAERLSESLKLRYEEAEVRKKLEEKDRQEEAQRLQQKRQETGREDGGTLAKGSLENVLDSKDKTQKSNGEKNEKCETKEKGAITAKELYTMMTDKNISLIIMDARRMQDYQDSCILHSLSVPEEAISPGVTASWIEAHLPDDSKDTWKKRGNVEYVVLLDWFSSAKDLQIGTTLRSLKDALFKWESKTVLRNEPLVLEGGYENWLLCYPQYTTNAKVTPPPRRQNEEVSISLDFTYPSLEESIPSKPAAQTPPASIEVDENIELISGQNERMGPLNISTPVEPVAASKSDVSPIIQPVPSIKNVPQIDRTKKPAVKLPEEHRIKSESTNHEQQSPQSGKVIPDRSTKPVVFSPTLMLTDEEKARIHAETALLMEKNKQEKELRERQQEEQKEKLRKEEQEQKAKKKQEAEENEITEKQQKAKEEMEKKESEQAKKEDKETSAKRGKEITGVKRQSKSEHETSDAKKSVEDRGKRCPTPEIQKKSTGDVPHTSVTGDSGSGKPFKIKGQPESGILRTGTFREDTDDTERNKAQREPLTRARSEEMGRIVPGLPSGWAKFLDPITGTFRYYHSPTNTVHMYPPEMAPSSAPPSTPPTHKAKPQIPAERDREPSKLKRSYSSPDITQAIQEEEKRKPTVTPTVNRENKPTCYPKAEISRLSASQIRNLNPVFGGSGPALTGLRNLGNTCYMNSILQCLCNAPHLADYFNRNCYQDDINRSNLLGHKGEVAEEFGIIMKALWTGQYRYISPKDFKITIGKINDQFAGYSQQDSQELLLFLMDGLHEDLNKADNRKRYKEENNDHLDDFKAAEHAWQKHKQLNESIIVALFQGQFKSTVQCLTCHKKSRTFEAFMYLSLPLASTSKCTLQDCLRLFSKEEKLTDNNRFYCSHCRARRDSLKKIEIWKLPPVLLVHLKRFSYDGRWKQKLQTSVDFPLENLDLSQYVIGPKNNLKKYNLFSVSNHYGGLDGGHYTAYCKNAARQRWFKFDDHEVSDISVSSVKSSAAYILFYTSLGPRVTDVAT
Nature of the assay: Binding affinity to deubiquitinase USP08 (unknown origin) assessed as labeling after 4 hrs incubation. Summed up:
(§1)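 Enzyme at 10 μM (papain; recombinant GST-HRV3C protease; recombinant USP08) in 50 mM HEPES, 150 mM NaCl, 0.1 mM EDTA, pH 7.5, with a 10-fragment mixture at 100 μM each (final) and 1% DMSO. Incubated at 23 °C, 1 h for papain and HRV3C, 4 h for USP08. Gel-filtered, then intact-protein LC/ESI-MS with maximum-entropy deconvolution.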

Assay [2] addresses T2, Papain (Carica papaya) (UniProt P00784).
T2 sequence (whole entry): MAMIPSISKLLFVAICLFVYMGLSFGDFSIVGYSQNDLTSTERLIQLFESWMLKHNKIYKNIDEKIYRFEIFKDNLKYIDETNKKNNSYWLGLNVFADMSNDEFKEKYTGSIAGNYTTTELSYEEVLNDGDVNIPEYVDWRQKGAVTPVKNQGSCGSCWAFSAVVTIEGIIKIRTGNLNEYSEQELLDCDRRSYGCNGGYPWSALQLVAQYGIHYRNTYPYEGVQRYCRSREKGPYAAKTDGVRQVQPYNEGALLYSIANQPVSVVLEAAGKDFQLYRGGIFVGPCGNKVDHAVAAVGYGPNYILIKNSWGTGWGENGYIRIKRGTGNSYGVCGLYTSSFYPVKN
Nature of the assay: Irreversible inhibition of papain after 1 hr incubation at 100 uM by ESI-MS analysis. Put shortly:
as §1

Assay [3] deals with T2, Papain (Carica papaya). As to the kind of experiment: Irreversible inhibition of papain assessed as covalent adducts after 16 to 64 hrs incubation at 100 uM by MS analysis.
In assay [4] the target is T2, Papain (Carica papaya). As to the kind of experiment: Irreversible inhibition of papain assessed as binding affinity cysteine after 1 hr incubation at 1 mM by ESI-MS analysis.
Assay [5] addresses T2, Papain (Carica papaya). As to the kind of experiment: Irreversible inhibition of papain after 1 hr incubation at 100 uM by ESI-MS analysis in presence of 10 mM glutathione.
For assay [6], the target named is T2, Papain (Carica papaya). As to the kind of experiment: Ratio of Kinact to Ki for papain by second-order papain inhibition plot. Summed up: (§2)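 Papain preactivated with 1 mM DTT for 30 min, then 3.84 μM preincubated up to 1 h with varying inhibitor in 50 mM Na3PO4/2 mM EDTA pH 6.2:acetonitrile (4:1). Aliquots taken every 10 min into 400 μM Cbz-Gly-ONp; p-nitrophenol absorbance followed, in duplicate. kobs from ln(% activity) vs time slopes; kinact/KI from kobs vs [I] slope (Kitz–Wilson).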

Assay [7] deals with T2, Papain (Carica papaya). Nature of the assay: Inhibition of papain by first-order papain inhibition plot. Summed up: as §2
In assay [8] the target is T2, Papain (Carica papaya). Nature of the assay: Irreversible inhibition of papain assessed as binding affinity cysteine after 1 hr incubation at 100 uM by ESI-MS analysis.
In assay [9] the target is T3, Human rhinovirus A protease (Human rhinovirus sp.) (UniProt Q4U254).
T3 sequence (whole entry): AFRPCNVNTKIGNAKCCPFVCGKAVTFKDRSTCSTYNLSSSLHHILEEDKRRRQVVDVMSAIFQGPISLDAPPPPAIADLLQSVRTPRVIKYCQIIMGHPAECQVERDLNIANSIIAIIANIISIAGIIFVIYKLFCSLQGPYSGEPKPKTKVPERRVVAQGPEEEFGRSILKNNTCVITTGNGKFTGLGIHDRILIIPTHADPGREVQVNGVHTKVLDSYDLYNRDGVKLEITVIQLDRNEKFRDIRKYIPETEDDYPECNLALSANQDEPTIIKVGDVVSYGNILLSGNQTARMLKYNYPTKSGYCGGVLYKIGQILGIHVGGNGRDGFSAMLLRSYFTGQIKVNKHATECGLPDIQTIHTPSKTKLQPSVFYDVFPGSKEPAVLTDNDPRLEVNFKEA
As to the kind of experiment: Binding affinity to GST-tagged human rhinovirus 3C protease assessed as labeling after 1 hr. Put shortly: as §1

Calls of active or inactive are those of the source. The rule behind the calls is not given here.

This is an account of results in ChEMBL document CHEMBL3259539, “A fragment-based method to discover irreversible covalent inhibitors of cysteine proteases” (J Med Chem, 2014).

Regarding `COC(=O)/C=C/CNC(=O)c1ccccc1NC(=O)Nc1ccc(Cl)cc1`, the Activity in [1] was 30%.
With `COC(=O)/C=C/CNC(=O)c1cc(-c2ccc(C)cc2)no1`, the inhibition entry on Papain (Carica papaya) [2], at Papain (Carica papaya) [3], on Papain (Carica papaya) [4], on Papain (Carica papaya) [5], on Papain (Carica papaya) [7] and at Papain (Carica papaya) [8] was “Active” in each case. Also, the outcome in [1] was inactive. For the same molecule, the Ratio at Papain (Carica papaya) [6] came out at 1.23.
For the molecule `COC(=O)/C=C/CNC(=O)[C@H](CNC(C)=O)Cc1ccccc1`, the Ratio at Papain (Carica papaya) [6] was 0.386.
For `COC(=O)/C=C/CNC(=O)c1cc2cc(Cl)cc(OC)c2o1`, the Activity in assay [9] was determined as 20%.
On the same count and under the same terms, in the case of `COC(=O)/C=C/CNC(=O)c1ccc2ccccc2n1` it was 20%.
For the molecule `COC(=O)/C=C/CNC(=O)c1sc(-c2ccccc2F)nc1C`, the inhibition result on Papain (Carica papaya) [2], at Papain (Carica papaya) [3], on Papain (Carica papaya) [4], at Papain (Carica papaya) [5], at Papain (Carica papaya) [7] and at Papain (Carica papaya) [8] was “Active” each time. In addition, the Activity in assay [1] stood at 30%. Moreover, the Ratio at Papain (Carica papaya) [6] is 0.409.
Turning to `COC(=O)/C=C/CNC(=O)C1CCN(C(=O)CC(C)C)CC1`, the inhibition entry at Papain (Carica papaya) [2], at Papain (Carica papaya) [3], at Papain (Carica papaya) [4], on Papain (Carica papaya) [5], at Papain (Carica papaya) [7] and at Papain (Carica papaya) [8] was “Active” in each case. Moreover, the result in assay [1] was inactive. The Ratio on Papain (Carica papaya) [6] is 0.461.
As for `COC(=O)/C=C/CNC(=O)c1csc(-c2cccs2)n1`, in assay [9], the Activity was 35%.
With `COC(=O)/C=C/CNC(=O)[C@@H](CNC(C)=O)Cc1ccccc1`, the Ratio at Papain (Carica papaya) [6] was 6.58.
Same read-out and setting: in the case of `COC(=O)/C=C/CNC(=O)[C@@H](CNC(C)=O)CC(C)C` it was 1.1.
Still for that read-out and setting: in the case of `COC(=O)/C=C/CNC(=O)c1ccc(C2CCCO2)s1` (configuration not stated) it was 0.037.
